Test results: ChEMBL document CHEMBL1140191, “Lynamicins A-E, chlorinated bisindole pyrrole antibiotics from a novel marine actinomycete” (J Nat Prod, 2008)
≈ marks a conversion by molar mass, not a printed value.

Each molecule was assayed on Haemophilus influenzae (assay: Antibacterial activity against Haemophilus influenzae ATCC 49766 after 14 to 16 hrs).
Assay type: functional
Summary of the method: (§1)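 Serial microbroth dilution (NCCLS) in Haemophilus Test Medium in a CO2 incubator. Final inoculum about 5 × 10^5 cfu/mL, 35 °C for 14-16 h. MIC is the lowest drug concentration preventing visible growth.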

SMILES | MIC
COC(=O)c1[nH]c(C(=O)OC)c(-c2c[nH]c3ccc(Cl)cc23)c1-c1c[nH]c2ccccc12 [LYNAMICIN E] | > 72 µM
COC(=O)c1[nH]cc(-c2c[nH]c3cc(Cl)c(Cl)cc23)c1-c1c[nH]c2ccc(Cl)cc12 [LYNAMICIN B] | 13 µM (≈ 5.96 µg/mL)
COC(=O)c1[nH]cc(-c2c[nH]c3ccc(Cl)cc23)c1-c1c[nH]c2ccc(Cl)cc12 [LYNAMICIN A] | 28 µM (≈ 11.9 µg/mL)
COC(=O)c1[nH]c(C(=O)OC)c(-c2c[nH]c3ccc(Cl)cc23)c1-c1c[nH]c2ccc(Cl)cc12 [LYNAMICIN D] | 17 µM (≈ 8.2 µg/mL)
Clc1cc2[nH]cc(-c3c[nH]cc3-c3c[nH]c4cc(Cl)c(Cl)cc34)c2cc1Cl [LYNAMICIN C] | 15 µM (≈ 6.53 µg/mL)

Each molecule was assayed on Staphylococcus epidermidis (assay: Antibacterial activity against multi drug-resistant Staphylococcus epidermidis ATCC 700578 after 14 to 16 hrs by serial microbroth dilution method).
Assay type: functional
Summary of the method: (§2)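 Broth microdilution MIC per NCCLS standards in cation-adjusted Mueller-Hinton broth, without CO2. Final inoculum approximately 5 × 10^5 cfu/mL. Incubated 35 °C for 14-16 h. MIC taken as the lowest drug concentration preventing visible growth.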

SMILES | MIC
COC(=O)c1[nH]c(C(=O)OC)c(-c2c[nH]c3ccc(Cl)cc23)c1-c1c[nH]c2ccccc12 [LYNAMICIN E] | 45 µM (≈ 20.2 µg/mL)
COC(=O)c1[nH]cc(-c2c[nH]c3cc(Cl)c(Cl)cc23)c1-c1c[nH]c2ccc(Cl)cc12 [LYNAMICIN B] | 2.2 µM (≈ 1.01 µg/mL)
COC(=O)c1[nH]cc(-c2c[nH]c3ccc(Cl)cc23)c1-c1c[nH]c2ccc(Cl)cc12 [LYNAMICIN A] | 9.5 µM (≈ 4.03 µg/mL)
COC(=O)c1[nH]c(C(=O)OC)c(-c2c[nH]c3ccc(Cl)cc23)c1-c1c[nH]c2ccc(Cl)cc12 [LYNAMICIN D] | 8.3 µM (≈ 4 µg/mL)
Clc1cc2[nH]cc(-c3c[nH]cc3-c3c[nH]c4cc(Cl)c(Cl)cc34)c2cc1Cl [LYNAMICIN C] | 2.3 µM (≈ 1 µg/mL)

Each molecule was assayed on Enterococcus faecium (assay: Antibacterial activity against vancomycin-resistant Enterococcus faecium ATCC 700221 after 14 to 16 hrs by serial microbroth dilution method).
Assay type: functional
Summary of the method: as §2

SMILES | MIC
COC(=O)c1[nH]c(C(=O)OC)c(-c2c[nH]c3ccc(Cl)cc23)c1-c1c[nH]c2ccccc12 [LYNAMICIN E] | > 54 µM
COC(=O)c1[nH]cc(-c2c[nH]c3cc(Cl)c(Cl)cc23)c1-c1c[nH]c2ccc(Cl)cc12 [LYNAMICIN B] | 4.4 µM (≈ 2.02 µg/mL)
COC(=O)c1[nH]cc(-c2c[nH]c3ccc(Cl)cc23)c1-c1c[nH]c2ccc(Cl)cc12 [LYNAMICIN A] | 19 µM (≈ 8.06 µg/mL)
COC(=O)c1[nH]c(C(=O)OC)c(-c2c[nH]c3ccc(Cl)cc23)c1-c1c[nH]c2ccc(Cl)cc12 [LYNAMICIN D] | 17 µM (≈ 8.2 µg/mL)
Clc1cc2[nH]cc(-c3c[nH]cc3-c3c[nH]c4cc(Cl)c(Cl)cc34)c2cc1Cl [LYNAMICIN C] | 4.6 µM (≈ 2 µg/mL)

These molecules were tested on Haemophilus influenzae (assay: Antibacterial activity against Haemophilus influenzae ATCC […] after 14 to 16 hrs).
Assay type: functional
Summary of the method: as §1

SMILES | MIC
COC(=O)c1[nH]c(C(=O)OC)c(-c2c[nH]c3ccc(Cl)cc23)c1-c1c[nH]c2ccccc12 [LYNAMICIN E] | > 72 µM
COC(=O)c1[nH]cc(-c2c[nH]c3cc(Cl)c(Cl)cc23)c1-c1c[nH]c2ccc(Cl)cc12 [LYNAMICIN B] | 4.4 µM (≈ 2.02 µg/mL)
COC(=O)c1[nH]cc(-c2c[nH]c3ccc(Cl)cc23)c1-c1c[nH]c2ccc(Cl)cc12 [LYNAMICIN A] | 38 µM (≈ 16.1 µg/mL)
COC(=O)c1[nH]c(C(=O)OC)c(-c2c[nH]c3ccc(Cl)cc23)c1-c1c[nH]c2ccc(Cl)cc12 [LYNAMICIN D] | 10 µM (≈ 4.82 µg/mL)
Clc1cc2[nH]cc(-c3c[nH]cc3-c3c[nH]c4cc(Cl)c(Cl)cc34)c2cc1Cl [LYNAMICIN C] | 9.2 µM (≈ 4 µg/mL)

What follows are molecules tested on Streptococcus pneumoniae (assay: Antibacterial activity against penicillin-sensitive Streptococcus pneumoniae ATCC 49619 after 14 to 16 hrs).
Assay type: functional
Summary of the method: (§3)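 Serial microbroth dilution MIC per NCCLS in cation-adjusted Mueller-Hinton broth II with lysed horse blood. Incubated in a CO2 incubator at 35 °C for 14-16 h. Final inoculum approximately 5 × 10^5 cfu/mL. MIC read as the lowest concentration with no visible growth.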

SMILES | MIC
COC(=O)c1[nH]c(C(=O)OC)c(-c2c[nH]c3ccc(Cl)cc23)c1-c1c[nH]c2ccccc12 [LYNAMICIN E] | > 72 µM
COC(=O)c1[nH]cc(-c2c[nH]c3cc(Cl)c(Cl)cc23)c1-c1c[nH]c2ccc(Cl)cc12 [LYNAMICIN B] | 18 µM (≈ 8.26 µg/mL)
COC(=O)c1[nH]cc(-c2c[nH]c3ccc(Cl)cc23)c1-c1c[nH]c2ccc(Cl)cc12 [LYNAMICIN A] | 57 µM (≈ 24.2 µg/mL)
COC(=O)c1[nH]c(C(=O)OC)c(-c2c[nH]c3ccc(Cl)cc23)c1-c1c[nH]c2ccc(Cl)cc12 [LYNAMICIN D] | 50 µM (≈ 24.1 µg/mL)
Clc1cc2[nH]cc(-c3c[nH]cc3-c3c[nH]c4cc(Cl)c(Cl)cc34)c2cc1Cl [LYNAMICIN C] | 46 µM (≈ 20 µg/mL)

Each molecule was assayed on Escherichia coli (assay: Antibacterial activity against Escherichia coli imp permeable mutant after 14 to 16 hrs by serial microbroth dilution method).
Assay type: functional
Summary of the method: as §2

SMILES | MIC
COC(=O)c1[nH]c(C(=O)OC)c(-c2c[nH]c3ccc(Cl)cc23)c1-c1c[nH]c2ccccc12 [LYNAMICIN E] | > 72 µM
COC(=O)c1[nH]cc(-c2c[nH]c3cc(Cl)c(Cl)cc23)c1-c1c[nH]c2ccc(Cl)cc12 [LYNAMICIN B] | 13 µM (≈ 5.96 µg/mL)
COC(=O)c1[nH]cc(-c2c[nH]c3ccc(Cl)cc23)c1-c1c[nH]c2ccc(Cl)cc12 [LYNAMICIN A] | 16 µM (≈ 6.79 µg/mL)
COC(=O)c1[nH]c(C(=O)OC)c(-c2c[nH]c3ccc(Cl)cc23)c1-c1c[nH]c2ccc(Cl)cc12 [LYNAMICIN D] | > 67 µM
Clc1cc2[nH]cc(-c3c[nH]cc3-c3c[nH]c4cc(Cl)c(Cl)cc34)c2cc1Cl [LYNAMICIN C] | 15 µM (≈ 6.53 µg/mL)

These molecules were tested on Staphylococcus epidermidis (assay: Antibacterial activity against multi drug-resistant Staphylococcus epidermidis ATCC 700582 after 14 to 16 hrs by serial microbroth dilution method).
Assay type: functional
Summary of the method: as §2

SMILES | MIC
COC(=O)c1[nH]c(C(=O)OC)c(-c2c[nH]c3ccc(Cl)cc23)c1-c1c[nH]c2ccccc12 [LYNAMICIN E] | > 72 µM
COC(=O)c1[nH]cc(-c2c[nH]c3cc(Cl)c(Cl)cc23)c1-c1c[nH]c2ccc(Cl)cc12 [LYNAMICIN B] | 2.2 µM (≈ 1.01 µg/mL)
COC(=O)c1[nH]cc(-c2c[nH]c3ccc(Cl)cc23)c1-c1c[nH]c2ccc(Cl)cc12 [LYNAMICIN A] | 9.5 µM (≈ 4.03 µg/mL)
COC(=O)c1[nH]c(C(=O)OC)c(-c2c[nH]c3ccc(Cl)cc23)c1-c1c[nH]c2ccc(Cl)cc12 [LYNAMICIN D] | 8.3 µM (≈ 4 µg/mL)
Clc1cc2[nH]cc(-c3c[nH]cc3-c3c[nH]c4cc(Cl)c(Cl)cc34)c2cc1Cl [LYNAMICIN C] | 2.3 µM (≈ 1 µg/mL)

These molecules were tested on Streptococcus pneumoniae (assay: Antibacterial activity against penicillin-resistant Streptococcus pneumoniae ATCC 51915after 14 to 16 hrs).
Assay type: functional
Summary of the method: as §3

SMILES | MIC
COC(=O)c1[nH]c(C(=O)OC)c(-c2c[nH]c3ccc(Cl)cc23)c1-c1c[nH]c2ccccc12 [LYNAMICIN E] | > 72 µM
COC(=O)c1[nH]cc(-c2c[nH]c3cc(Cl)c(Cl)cc23)c1-c1c[nH]c2ccc(Cl)cc12 [LYNAMICIN B] | 18 µM (≈ 8.26 µg/mL)
COC(=O)c1[nH]cc(-c2c[nH]c3ccc(Cl)cc23)c1-c1c[nH]c2ccc(Cl)cc12 [LYNAMICIN A] | 57 µM (≈ 24.2 µg/mL)
COC(=O)c1[nH]c(C(=O)OC)c(-c2c[nH]c3ccc(Cl)cc23)c1-c1c[nH]c2ccc(Cl)cc12 [LYNAMICIN D] | 42 µM (≈ 20.3 µg/mL)
Clc1cc2[nH]cc(-c3c[nH]cc3-c3c[nH]c4cc(Cl)c(Cl)cc34)c2cc1Cl [LYNAMICIN C] | 46 µM (≈ 20 µg/mL)

Each molecule was assayed on Herpesviridae sp. (assay: Antiviral activity against HSV).
Assay type: functional, organism-based

IC50 | SMILES
17.2 µg/mL (≈ 41.6 µM) | COC(=O)c1[nH]c(C(=O)OC)c(-c2c[nH]c3ccccc23)c1-c1c[nH]c2ccccc12 [LYCOGARUBIN C]
17.2 µg/mL (≈ 44.6 µM) | O=C(O)c1[nH]c(C(=O)O)c(-c2c[nH]c3ccccc23)c1-c1c[nH]c2ccccc12 [LYCOGALIC ACID A]

Each molecule was assayed on Staphylococcus aureus (assay: Antibacterial activity against methicillin-resistant Staphylococcus aureus ATCC 43300 after 14 to 16 hrs by serial microbroth dilution method).
Assay type: functional
Summary of the method: as §2

SMILES | MIC
COC(=O)c1[nH]c(C(=O)OC)c(-c2c[nH]c3ccc(Cl)cc23)c1-c1c[nH]c2ccccc12 [LYNAMICIN E] | 27 µM (≈ 12.1 µg/mL)
COC(=O)c1[nH]cc(-c2c[nH]c3cc(Cl)c(Cl)cc23)c1-c1c[nH]c2ccc(Cl)cc12 [LYNAMICIN B] | 2.2 µM (≈ 1.01 µg/mL)
COC(=O)c1[nH]cc(-c2c[nH]c3ccc(Cl)cc23)c1-c1c[nH]c2ccc(Cl)cc12 [LYNAMICIN A] | 4.7 µM (≈ 1.99 µg/mL)
COC(=O)c1[nH]c(C(=O)OC)c(-c2c[nH]c3ccc(Cl)cc23)c1-c1c[nH]c2ccc(Cl)cc12 [LYNAMICIN D] | 6.2 µM (≈ 2.99 µg/mL)
Clc1cc2[nH]cc(-c3c[nH]cc3-c3c[nH]c4cc(Cl)c(Cl)cc34)c2cc1Cl [LYNAMICIN C] | 3.5 µM (≈ 1.52 µg/mL)

These molecules were tested on Enterococcus faecalis (assay: Antibacterial activity against vancomycin-sensitive Enterococcus faecalis ATCC 29212 after 14 to 16 hrs by serial microbroth dilution method).
Assay type: functional
Summary of the method: (§4)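 NCCLS broth microdilution in cation-adjusted Mueller-Hinton broth, no CO2 incubation. Final inoculum about 5 × 10^5 cfu/mL. Plates held at 35 °C for 14-16 h. MIC read as the lowest concentration with no visible bacterial growth.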

SMILES | MIC
COC(=O)c1[nH]c(C(=O)OC)c(-c2c[nH]c3ccc(Cl)cc23)c1-c1c[nH]c2ccccc12 [LYNAMICIN E] | > 54 µM
COC(=O)c1[nH]cc(-c2c[nH]c3cc(Cl)c(Cl)cc23)c1-c1c[nH]c2ccc(Cl)cc12 [LYNAMICIN B] | 3.3 µM (≈ 1.51 µg/mL)
COC(=O)c1[nH]cc(-c2c[nH]c3ccc(Cl)cc23)c1-c1c[nH]c2ccc(Cl)cc12 [LYNAMICIN A] | 19 µM (≈ 8.06 µg/mL)
COC(=O)c1[nH]c(C(=O)OC)c(-c2c[nH]c3ccc(Cl)cc23)c1-c1c[nH]c2ccc(Cl)cc12 [LYNAMICIN D] | 17 µM (≈ 8.2 µg/mL)
Clc1cc2[nH]cc(-c3c[nH]cc3-c3c[nH]c4cc(Cl)c(Cl)cc34)c2cc1Cl [LYNAMICIN C] | 5.8 µM (≈ 2.52 µg/mL)

The molecules below were run on Staphylococcus aureus (assay: Antibacterial activity against methicillin-sensitive Staphylococcus aureus ATCC 29213 after 14 to 16 hrs by serial microbroth dilution method).
Assay type: functional
Summary of the method: as §4

SMILES | MIC
COC(=O)c1[nH]c(C(=O)OC)c(-c2c[nH]c3ccc(Cl)cc23)c1-c1c[nH]c2ccccc12 [LYNAMICIN E] | > 45 µM
COC(=O)c1[nH]cc(-c2c[nH]c3cc(Cl)c(Cl)cc23)c1-c1c[nH]c2ccc(Cl)cc12 [LYNAMICIN B] | 1.8 µM (≈ 0.826 µg/mL)
COC(=O)c1[nH]cc(-c2c[nH]c3ccc(Cl)cc23)c1-c1c[nH]c2ccc(Cl)cc12 [LYNAMICIN A] | 4.3 µM (≈ 1.82 µg/mL)
COC(=O)c1[nH]c(C(=O)OC)c(-c2c[nH]c3ccc(Cl)cc23)c1-c1c[nH]c2ccc(Cl)cc12 [LYNAMICIN D] | 6.2 µM (≈ 2.99 µg/mL)
Clc1cc2[nH]cc(-c3c[nH]cc3-c3c[nH]c4cc(Cl)c(Cl)cc34)c2cc1Cl [LYNAMICIN C] | 2.5 µM (≈ 1.09 µg/mL)
